zfTRPN1 agonist: zebrafish TRPN1 channel agonists, primary screen, cell-based, HEK293, calcium fluorescence; transient receptor potential cation channel N1 (TRPN1/NompC), Danio rerio; HEK293 zebrafish TRPN1-YFP, Fluo-8 calcium fluorescence; 100% = response to 87 µM carbachol; activation, % at 3 µM; actives 0.18% (n = 220,000); AID 1424, 2008;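 active = activation above its plate's cutoff, the mean activation of test wells on that plate plus 3 SD, cut at about 19% in these data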;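 also: 0% = DMSO alone and 100% = 87 µM carbachol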
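Assay system: Zebrafish TRPN1-YFP in HEK293 cells | Incubation: Dye loading 1 h at 37 °C, then 30 min room temperature | Measured by: Kinetic Fluo-8 fluorescence, ex 470-495, em 515-575 nm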
CRFR2-BP ag: agonists of CRF-BP/CRF-R2 complex, primary screen, cell-based, HEK293, calcium dye fluorescence, uHTS | calcium dye fluorescence (FLIPR); percent of saturating CRF peptide response | activation, % at 13.2 µM | actives 0.46% (n = 350,000);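 active = activation of at least 50%, plus an integration ratio under a set limit after plate pattern correction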;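 also: plate controls were neutral control wells without compound for no effect and CRF at EC100 for full effect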
CRFR2-BP antag: antagonists of CRF-BP/CRF-R2 complex, primary screen, cell-based, HEK293, calcium dye fluorescence, uHTS; CRF-induced calcium fluorescence; inhibition, % at 11.8 µM; actives 0.59% (n = 350,000);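 active = inhibition of the ligand-induced calcium signal above about 50% at the single tested concentration, limit read from the data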
VIM-2 inhibitor: VIM-2 metallo-beta-lactamase inhibitors, primary screen, biochemical, epi-absorbance readout, Pseudomonas aeruginosa enzyme; purified VIM-2, nitrocefin hydrolysis, epi-absorbance fluorescence; actives 0.89% (n = 290,000); inhibition, % at 5.6 µM;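 active = inhibition above the mean of all tested compounds plus 3 SD, cutoff set per screening run, cut at about 7.5% in these data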;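 also: red hydrolysis product quenches plate fluorescence so inhibitors raise well fluorescence; 0% = enzyme with DMSO and 100% = DMSO without enzyme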
IMP-1 inhibitor: IMP-1 metallo-beta-lactamase inhibitors, primary screen, biochemical, epi-absorbance readout, Pseudomonas aeruginosa enzyme; actives 0.45% (n = 290,000); purified IMP-1, nitrocefin hydrolysis, epi-absorbance fluorescence; inhibition, % at 5.6 µM; AID 1556, 2009;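 active = inhibition above the mean plus 3 SD of all compounds in the same screening run, cut at about 4.5% in these data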;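 also: 0% = IMP-1 with DMSO and 100% = DMSO wells lacking enzyme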
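System – purified recombinant IMP-1 beta-lactamase · Input – IMP-1 dispensed at 0.2 nM · Timing – 15 min preincubation plus 25 min reaction at 25 °C · Signal – Epi-absorbance fluorescence, 480 nm excitation, 530 nm emission · Measure – percent IMP-1 inhibition derived from blank-referenced optical density · Controls – Enzyme-plus-DMSO low control, enzyme-free DMSO high control · Replication – singlicate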
TRPML3 ag: human TRPML3 channel agonists, primary screen, cell-based, HEK293 TRPML3-YFP, Fluo-8 calcium fluorescence, 3 µM | Mucolipin-3 (Homo sapiens), Q8TDD5 | 100% = the carbachol control signal | activation, % at 3 µM | actives 0.29% (n = 220,000);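 active = activation above its plate's cutoff, the mean activation of the plate's test wells plus 3 SD, cut at about 12% in these data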;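 also: 0% = DMSO only wells and 100% = carbachol wells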
Target sequence (Q8TDD5 whole entry, looked up): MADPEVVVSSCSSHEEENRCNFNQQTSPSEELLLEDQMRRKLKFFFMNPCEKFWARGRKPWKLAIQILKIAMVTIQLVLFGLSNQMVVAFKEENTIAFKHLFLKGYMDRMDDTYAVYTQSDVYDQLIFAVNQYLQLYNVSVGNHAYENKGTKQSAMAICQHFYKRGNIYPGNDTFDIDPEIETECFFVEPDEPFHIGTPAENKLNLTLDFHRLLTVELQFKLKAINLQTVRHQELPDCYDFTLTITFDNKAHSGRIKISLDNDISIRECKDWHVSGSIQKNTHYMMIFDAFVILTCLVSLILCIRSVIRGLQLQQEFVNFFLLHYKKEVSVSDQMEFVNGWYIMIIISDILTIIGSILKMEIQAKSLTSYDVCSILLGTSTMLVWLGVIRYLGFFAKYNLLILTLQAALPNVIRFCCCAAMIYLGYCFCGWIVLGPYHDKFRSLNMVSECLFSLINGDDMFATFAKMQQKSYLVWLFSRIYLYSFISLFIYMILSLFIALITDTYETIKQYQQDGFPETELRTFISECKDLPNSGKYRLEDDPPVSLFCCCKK
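Material: TRPML3-YFP stable HEK293 cells | Dosing: One concentration, 3 µM nominal, 0.3% DMSO | Timing: 125 s total fluorescence read per well | Technique: Fluo-8 calcium dye fluorescence, ex 470-495, em 515-575 nm | Measure: Percent activation from peak-to-basal fluorescence ratio, scaled between DMSO and carbachol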
Active calls of the source: *; / = not tested or not shown. This is a sample that favours compounds with a hit; in the whole collection about 2.1% have one here.

SMILES	zfTRPN1 agonist	CRFR2-BP ag	CRFR2-BP antag	VIM-2 inhibitor	IMP-1 inhibitor	TRPML3 ag
Cc1ncc([N+](=O)[O-])n1CCOC(=O)c1cc(Cl)cc(Cl)c1N	-1	-2	-14	9.4*	-2	0
O=C(CN1CCCCC1)n1c2ccccc2c2ccccc21	-2	-1	-8	0	-1	-1
Cc1ccccc1NC1=NC(=S)N(c2ccccc2)C12CCOC(C)(C)C2 (stereo not drawn)	-2	1	3	-1	-2	1
CC1(C)CC(=O)C2=C(C1)NC(SCC(=O)Nc1ccccc1)=C(C#N)C2c1ccco1 (stereo not drawn)	2	3	-32	-3	-7	0
CCCN1C(=O)/C(=C/c2c(NCCCOCC)nc3c(C)cccn3c2=O)SC1=S	2	113*	-173	-1	-4	1
O=C(NCCc1ccc(F)cc1)Nc1ccc([N+](=O)[O-])cc1	/	0	22	-2	-2	/
COc1ccccc1C(c1nnnn1CCc1ccccc1)N1CCCCCC1 (stereo not drawn)	-4	1	20	2	24*	1
CC(C)CCNC(=O)CCc1nnc2n(CCCOC(C)C)c(=O)c3ccccc3n12	/	-2	3	-3	-3	/
O=C(c1ccc(Cl)c(S(=O)(=O)Nc2ccccc2C(=O)N2CCc3ccccc3C2)c1)N1CCc2ccccc2C1	-2	0	54*	-5	-3	0
COc1ccccc1C(=O)NNC(=S)NC(=O)c1cccs1	/	/	/	-3	-4	/
N#CCc1nnc2n1-c1ccccc1CCC2	2	1	-3	-2	12*	0
CCCC(=O)NC(C)c1nc2ccccc2[nH]1 (stereo not drawn)	0	-2	58*	-4	-6	1
O=C(O)C(=O)Cc1c[nH]c2ccccc12	2	1	3	-1	4.5*	1
CCN(CC)c1ccc2cc(C(=O)NNC(=O)c3ccc(S(=O)(=O)N4CCCCC4)cc3)c(=O)oc2c1	0	266*	-295	0	0	0
COC(=O)c1ccc(Sc2ccc(Cl)cc2)c(N)c1	-2	-1	73*	-1	-2	-1
CN(C)S(=O)(=O)c1ccc(N2CCCC2)c(C(=O)Nc2ccc(F)cc2F)c1	/	0	3	/	/	/
O=C(O)c1ccc(-c2ccc(/C=N/Nc3ccc([N+](=O)[O-])cc3)o2)cc1	39*	155*	-121	-2	-3	24*
Cc1ccc2cc(CN(CCCN(C)C)C(=S)NCc3ccccc3)c(=O)[nH]c2c1C	2	12	-32	9.8*	-2	2
Cc1cc(C(F)(F)F)n(-c2nc(C(=O)N/N=C/c3ccc(F)cc3)cs2)n1	0	-2	71*	-6	-2	-1
CNC(=O)c1c(NC(=O)c2ccc(S(=O)(=O)N(C)c3ccccc3)cc2)sc2c1CCN(C(C)C)C2	/	160*	-122	-1	3	/
Cc1ccc(NC(=O)c2ccc(=O)[nH]c2)cc1S(=O)(=O)N1CCCCCC1	/	-1	-3	/	/	/
C=CCn1c(SCC(=O)NCCCC)nc2scc(-c3ccco3)c2c1=O	-1	11	-7	2	7.9*	1
CC(NC(=O)c1cc(COc2c(F)cccc2F)on1)c1cnn(-c2ccccc2)c1 (stereo not drawn)	3	1	10	-1	-2	1
O=C(Nc1ccc(S(=O)(=O)Nc2ccccc2)cc1)c1ccc(CN2CCOCC2)cc1	20*	1	-19	-3	-4	7
CCN(CC)C(=O)c1cc2c(=O)n3cccc(C)c3nc2n1C	3	-1	1	3	-2	1
SMILES	zfTRPN1 agonist	CRFR2-BP ag	CRFR2-BP antag	VIM-2 inhibitor	IMP-1 inhibitor	TRPML3 ag
CC(=O)C(C)Oc1ccc2c3c(c(=O)oc2c1C)CCCC3 (stereo not drawn)	0	-1	-37	10*	-5	0
COc1ccccc1Nc1nc(N)nc(CCl)n1	1	-2	2	-2	-1	0
C=CCn1c(SCC(C)=O)nc2sc3c(c2c1=O)CCC3	/	-1	6	6	-1	/
CSc1nnc2c(n1)OC(C)N(C(=O)c1ccccc1)c1ccccc1-2 (stereo not drawn)	-1	-2	0	-2	-5	-1
O=S(=O)(c1cccc(S(=O)(=O)N2CCC(N3CCCCC3)CC2)c1)N1CCOCC1	-1	/	/	0	-2	0
CCOc1ccc(S(=O)(=O)Nc2nc3ccccc3nc2-n2ccc(=NC(=O)c3ccccc3C)cc2)cc1	37*	32	-10	3	0	14*
Cc1c(C)c2ccc(O[C@@H]3O[C@H](CO)[C@H](O)[C@H](O)[C@H]3O)c(C)c2oc1=O	/	2	-3	4	-5	/
Cc1cccc(CCN2CCN=C2Nc2ccccc2)c1	/	56*	10	/	/	/
Oc1ccc2ccccc2c1/C=N/Nc1nnc(-c2ncc[nH]2)c2ccccc12	0	10	-13	-4	36*	0
Cc1[nH]n(C(N)=S)c(=O)c1N=Nc1cc(-c2ccc(Br)cc2)[nH]n1	0	1	80*	-5	-4	1
COc1ccc(N2C(=O)CSC2c2ccccc2F)c(OC)c1 (stereo not drawn)	/	-3	17	-3	-3	/
Cc1c(C(=O)O)cccc1-c1ccc(/C=N/n2cnnc2)o1	/	-2	9	-1	-3	/
CN(C(=O)COC(=O)CCc1nc2ccccc2c(=O)[nH]1)C1CCS(=O)(=O)C1 (stereo not drawn)	0	1	53*	-2	-1	1
O=C(c1ccc(Cl)c(S(=O)(=O)N2CCc3ccccc3C2)c1)N1CCN(c2ccccc2)CC1	0	-1	5	-2	-5	0
Cc1snc(SCC(=O)c2ccc([N+](=O)[O-])cc2)c1C#N	1	-2	5	9.5*	-4	1
C/C(=N\Nc1cc(C)nc(-c2ccccc2)n1)c1cccc([N+](=O)[O-])c1	0	6	119*	-6	-3	1
COc1cnc(-c2ccccn2)nc1Oc1ccc(Cl)cc1	0	6	-12	6	-4	0
COc1cc(/C=C2\SC(=S)N(Nc3ccccc3)C2=O)ccc1O	25*	50	-119	-3	-4	14*
CC1CC(C)CN(C(=O)C(NS(=O)(=O)c2ccc3c(c2)oc(=O)n3C)C(C)C)C1 (stereo not drawn)	1	-1	4	-1	-3	0
c1coc(-c2nnc3sc(Cc4cccs4)nn23)c1	0	4	-29	2	-4	0
Cc1cc(C)c2c(CC(=O)Nc3nccs3)coc2c1	3	3	99*	-3	-3	1
